Measurements: ChEMBL document CHEMBL5705906 (Nat Commun, 2017)
Calls of active or inactive are those of the source. The calls are words filed in the database; no cut-off is given here.

Legend:
BaF3 [1] = assay: Inhibition of EGFR-T790M/del19 mutant in mouse BaF3 cells assessed as inhibition of ERK phosphorylation at 10 to 1000 nM incubated for 6 hrs by Western blotting analysis; type: cell-based; settings: dose 10-1000 nM
Method in brief: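 Ba/F3 cells carrying the stated EGFR mutant were made IL-3-independent after 1 week of 7 µM blasticidin selection. They were grown in low-glucose DMEM with 10% FBS and exposed to inhibitor for 6 h. Cells were washed in cold PBS, lysed in SDS buffer (100 mM Tris, 1% SDS, 10% glycerol) and boiled 5 min. Protein was measured by BCA, run on SDS-PAGE, transferred to PVDF, blocked in 5% BSA or milk/TBS-T, and immunoblotted.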

BaF3 [2] = type: cell-based; settings: Mus musculus, dose 10-1000 nM, time 6.0 hrs
A549 = assay: Anticancer activity against KRAS-mutated human A549 cells assessed as reduction in cell viability at 1 to 10000 nM incubated for 72 hrs by CellTiter-Glo assay; type: functional, cell-based; settings: dose 1-10000 nM
PC-9 [3] = assay: Inhibition of EGFR T790M/del19 mutant in human PC-9 cells assessed as reduction in EGFR phosphorylation at 10 to 1000 nM by Western blotting analysis; type: cell-based; settings: dose 10-1000 nM
PC-9 [4] = assay: Inhibition of EGFR T790M/del19 mutant in human PC-9 cells assessed as reduction in Akt phosphorylation at 10 to 1000 nM by Western blotting analysis; type: cell-based; settings: dose 10-1000 nM
PC-9 [5] = assay: Inhibition of EGFR T790M/del19 mutant in human PC-9 cells assessed as reduction in S6 phosphorylation at 10 to 1000 nM by Western blotting analysis; type: cell-based; settings: dose 10-1000 nM
PC-9 [6] = type: functional, organism-based; settings: Homo sapiens, dose 75.0 mg/kg, route po, time 15.0 day
PC-9 [7] = assay: Anti-tumor activity against EGFR T790M/del19 mutant expressing gefitinib-resistant human PC-9 cells xenografted in Balb-c nu/nu mouse assessed as growth inhibition at 75 mg/kg, po administered for 42 days; type: functional, organism-based; settings: time 42.0 day
[8] = tested on: Ba/F3 EGFR-Del19/T790M/C797S; assay: Cytotoxicity against mouse Ba/F3 EGFR-Del19/T790M/C797S cells assessed as growth inhibition at 100 nM incubated for 72 hrs in presence of panitumumab by CellTiter-Glo assay; type: functional, cell-based
PC-9 [9] = assay: Anti-tumor activity against human PC-9 cells expressing EGFR-C797S/T790M/del19 mutant xenografted in Balb-c nu/nu mouse assessed as decreased tumor growth at 75 mg/kg, po administered for 60 days and measured twice weekly in presence of cetuximab; type: functional, organism-based; settings: time 60.0 day
Method in brief: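 PC9 EGFR-C797S/T790M/del19 xenografts in Balb-c nu/nu mice, randomized at ~200 mm³. […] Tumour volume 0.5×length×width² and body weight measured twice weekly. Survival shown by Kaplan-Meier curve. N = 6. Mann-Whitney U test on tumour volume at day 23.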

PC-9 [10] = assay: Anti-tumor activity against human PC-9 cells expressing EGFR-C797S/T790M/del19 mutant xenografted in Balb-c nu/nu mouse assessed as prolonged survival at 75 mg/kg, po administered for 60 days and measured twice weekly in presence of panitumumab; type: functional, organism-based; settings: time 60.0 day
Method in brief: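 PC9 EGFR-C797S/T790M/del19 xenografts in Balb-c nu/nu mice, randomized at ~200 mm³. […] Tumour volume 0.5×length×width² measured twice weekly. Survival by Kaplan-Meier. N = 6. Mann-Whitney U test at days 16 and 23.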

MGH121 = assay: Anti-tumor activity against human MGH121 cells expressing EGFR-C797S/T790M/del19 mutant xenografted in SCID-beige mouse assessed as tumor shrinkage at 75 mg/kg, po administered for 40 days and measured twice weekly; type: functional, organism-based; settings: time 40.0 day
Method in brief: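 MGH121-res2 cells (EGFR-C797S/T790M/del19) implanted s.c. in SCID-beige mice. Randomized at mean tumour ~200 mm³. […] Tumour volume 0.5×length×width² and body weight measured twice weekly. N = 6, mean ± s.d. Mann-Whitney U test on day 42.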

[11] = Toxicity against Balb-c nu/nu mouse xenografted with human PC-9 cells expressing EGFR-C797S/T790M/del19 mutant assessed as change in body weight at 75 mg/kg, po administered for 60 days and measured twice weekly in presence of cetuximab; type: organism-based; settings: in vivo, 1440 h, time 60 day
Method in brief: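 Balb-c nu/nu mice carried subcutaneous PC9 triple-mutant xenografts (6×10^6 cells in 1:2 Matrigel) and were randomized at ~200 mm³. […] Body weight was measured twice weekly, N=6 per arm.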

BaF3 [12] = settings: Mus musculus, dose 10-1000 nM
BaF3 [13] = settings: Mus musculus, dose 10-1000 nM, time 6.0 hrs
BaF3 [14] = settings: Mus musculus, dose 10-1000 nM, time 6.0 hrs; remark: listed apart in the source
[15] = tested on: Epidermal growth factor receptor (Homo sapiens), P00533 [UNDEFINED MUTATION]; settings: MGH121, dose 10-1000 nM
Sequence of Epidermal growth factor receptor (Homo sapiens), P00533 [UNDEFINED MUTATION] (P00533 whole entry, looked up, change not shown): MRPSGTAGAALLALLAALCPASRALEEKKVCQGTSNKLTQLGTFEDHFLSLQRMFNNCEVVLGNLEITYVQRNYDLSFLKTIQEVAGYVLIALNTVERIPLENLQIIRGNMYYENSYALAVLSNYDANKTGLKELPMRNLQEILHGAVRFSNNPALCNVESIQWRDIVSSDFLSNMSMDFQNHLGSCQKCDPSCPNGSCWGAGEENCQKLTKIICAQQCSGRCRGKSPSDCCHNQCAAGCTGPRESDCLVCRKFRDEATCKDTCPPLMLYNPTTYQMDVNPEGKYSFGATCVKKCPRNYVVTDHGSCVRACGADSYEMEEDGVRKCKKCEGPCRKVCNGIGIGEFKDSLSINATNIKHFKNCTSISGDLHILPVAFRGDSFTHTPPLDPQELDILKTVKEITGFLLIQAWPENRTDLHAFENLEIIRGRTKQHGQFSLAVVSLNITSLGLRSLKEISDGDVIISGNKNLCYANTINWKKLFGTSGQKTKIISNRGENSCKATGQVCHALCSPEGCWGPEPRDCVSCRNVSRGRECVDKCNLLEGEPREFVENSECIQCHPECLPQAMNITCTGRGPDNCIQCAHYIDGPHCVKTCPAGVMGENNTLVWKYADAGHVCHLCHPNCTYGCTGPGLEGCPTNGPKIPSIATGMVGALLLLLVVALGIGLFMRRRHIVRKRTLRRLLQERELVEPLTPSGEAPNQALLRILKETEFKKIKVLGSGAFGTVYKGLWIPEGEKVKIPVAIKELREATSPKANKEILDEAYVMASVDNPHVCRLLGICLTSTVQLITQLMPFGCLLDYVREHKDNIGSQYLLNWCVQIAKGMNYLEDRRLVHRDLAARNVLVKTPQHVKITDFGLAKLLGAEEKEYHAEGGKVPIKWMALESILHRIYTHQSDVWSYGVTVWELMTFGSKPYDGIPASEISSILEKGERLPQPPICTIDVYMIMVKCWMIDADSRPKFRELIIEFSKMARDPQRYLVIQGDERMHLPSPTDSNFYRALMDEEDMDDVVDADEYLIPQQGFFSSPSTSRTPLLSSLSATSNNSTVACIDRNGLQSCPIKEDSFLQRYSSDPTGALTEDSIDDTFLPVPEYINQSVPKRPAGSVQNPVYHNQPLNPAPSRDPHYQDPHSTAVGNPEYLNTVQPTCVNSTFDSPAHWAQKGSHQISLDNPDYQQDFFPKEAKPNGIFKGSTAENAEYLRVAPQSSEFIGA

[16] = tested on: Epidermal growth factor receptor (Homo sapiens), P00533 [UNDEFINED MUTATION]; settings: PC-9, dose 10-1000 nM
PC-9 [17] = settings: Homo sapiens, dose 75.0 mg/kg, route po, time 15.0 day
PC-9 [18] = settings: Homo sapiens, dose 75.0 mg/kg, route po, time 15.0 day; remark: listed apart in the source
BaF3 [19] = settings: Mus musculus, dose 30-1000 nM, time 6.0 hrs
BaF3 [20] = settings: Mus musculus, dose 30-1000 nM, time 6.0 hrs; remark: listed apart in the source
[21] = tested on: Epidermal growth factor receptor (Homo sapiens), P00533 [UNDEFINED MUTATION]; settings: PC-9, dose 500.0 nM, time 48.0 hrs
[22] = tested on: Epidermal growth factor receptor (Homo sapiens), P00533 [UNDEFINED MUTATION]; settings: MGH121, dose 500.0 nM, time 48.0 hrs
[23] = tested on: Epidermal growth factor receptor (Homo sapiens), P00533 [UNDEFINED MUTATION]; settings: MGH121, dose 500.0 nM, time 6-48 hrs, TDE = time-dependent effect
[24] = tested on: Epidermal growth factor receptor (Homo sapiens), P00533 [UNDEFINED MUTATION]; settings: MGH121, dose 500.0 nM, time 48.0 hrs; remark: listed apart in the source
PC-9 [25] = settings: Homo sapiens, dose 75.0 mg/kg, route po, time 60.0 day
PC-9 [26] = settings: Homo sapiens, dose 75.0 mg/kg, route po, time 60.0 day; remark: listed apart in the source
PC-9 [27] = settings: Homo sapiens, dose 75.0 mg/kg, route po, time 60.0 day; remark: listed apart in the source

inhibition [15]: Active
inhibition [16]: Active
inhibition [21]: inactive
inhibition [22]: inactive
inhibition [23]: Tde
inhibition [24]: Active
Compound: COc1cc(N2CCC(N3CCN(C)CC3)CC2)ccc1Nc1ncc(Cl)c(Nc2ccccc2P(C)(C)=O)n1 [BRIGATINIB]
inhibition (BaF3 [1]): Active
inhibition (BaF3 [2]): Active
Activity (A549): Active
inhibition (PC-9 [3]): Active
inhibition (PC-9 [4]): Active
inhibition (PC-9 [5]): Active
Activity (PC-9 [6]): Active
Activity (PC-9 [7]): Active
growth inhibition (GI) [8]: Active
Activity (PC-9 [9]): Active
Activity (PC-9 [10]): Active
Activity (MGH121): Active
Activity [11]: Non-Toxic
inhibition (BaF3 [12]): Dose-Dependent Effect
inhibition (BaF3 [13]): Active
inhibition (BaF3 [14]): Active
inhibition (PC-9 [17]): Active
inhibition (PC-9 [18]): Active
inhibition (BaF3 [19]): Active
inhibition (BaF3 [20]): Active
inhibition (PC-9 [25]): Active
inhibition (PC-9 [26]): Active
inhibition (PC-9 [27]): Active
